Screening results as filed in PubChem.
Compounds with a hit are over-represented: about 2.3% of the library has one in this group of screens.
GPR7 antagonist: GPR7 receptor antagonists, primary screen, cell-based, fluorescence, single concentration. Neuropeptides B/W receptor type 1 (Homo sapiens), P48145. GPR7-expressing cells, fluorescence antagonist assay. inhibition, % at 4.4 µM. 1.1% of 290,000 active; in the data active = inhibition above about 16%, passing the limit was not always enough;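 also: cells stimulated with the agonist NPW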
Target sequence (P48145 whole entry, looked up): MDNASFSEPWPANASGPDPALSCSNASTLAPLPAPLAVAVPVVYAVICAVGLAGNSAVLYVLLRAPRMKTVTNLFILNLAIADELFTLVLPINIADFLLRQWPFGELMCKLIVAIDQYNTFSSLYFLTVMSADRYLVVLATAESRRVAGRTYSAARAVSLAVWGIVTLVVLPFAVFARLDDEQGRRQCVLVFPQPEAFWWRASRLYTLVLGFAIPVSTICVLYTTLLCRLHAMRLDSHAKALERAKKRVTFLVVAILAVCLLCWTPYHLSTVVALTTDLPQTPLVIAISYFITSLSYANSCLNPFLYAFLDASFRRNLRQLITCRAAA
HCV NS3 hel inh: inhibitors of HCV NS3 helicase, primary screen, biochemical, Cy5 molecular beacon fluorescence. Hepatitis C virus NS3 helicase. NS3 helicase DNA unwinding. inhibition, % at 10.9 µM. 0.56% of 290,000 active;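 active = inhibition above the mean of all tested compounds plus 3 SD, set per campaign, cut at about 35% in these data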
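System: HCV NS3 helicase fragment; control set: DMSO and thioflavine S; technique: Cy5 fluorescence at 0 and 60 min, beacon hairpin quenching; reagent: beacon DNA duplex substrate plus ATP; replicates: singlicate; schedule: 1 h reaction at 25 °C, ATP-initiated; medium: MOPS buffer pH 6.5 with MgCl2, DTT, Tween20, BSA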
EBNA-1 inh: EBNA-1 DNA-binding inhibitors, primary screen, biochemical, fluorescence polarization | inhibition, % at 14.8 µM | 0.34% of 300,000 active | AID 1950, 2009; in the data active = inhibition above about 28%
core dimer inh: inhibitors of HCV core protein dimerization, primary screen, biochemical, TR-FRET, high-throughput; TR-FRET GST/Flag-core106 dimerization, 1536-well; inhibition, % at 5 µM; 0.33% of 300,000 active; AID 1899, 2009;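 active = inhibition above the mean of all tested compounds plus 3 SD, set per screening campaign, cut at about 45% in these data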
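Material: GST/Flag-tagged HCV core106 proteins. Incubation: 4 h, 22.5 °C incubation. Read-out basis: inhibition (%) from 671 over 617 nm ratio. Measured by: TR-FRET, excitation 340 nm, emission 617 and 671 nm.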
EBV gp42 block: Epstein-Barr virus gp42 inhibitors, primary screen, biochemical, uHTS, fluorescence polarization; Glycoprotein 42 (Epstein-Barr virus (strain AG876)), Q1HVG2; inhibition, % (tested at 21.74 µM); 0.42% of 220,000 active; Fluorescence polarization binding assay, mP read-out; in the data active = inhibition above about 50%
Target sequence (Q1HVG2 whole entry, looked up): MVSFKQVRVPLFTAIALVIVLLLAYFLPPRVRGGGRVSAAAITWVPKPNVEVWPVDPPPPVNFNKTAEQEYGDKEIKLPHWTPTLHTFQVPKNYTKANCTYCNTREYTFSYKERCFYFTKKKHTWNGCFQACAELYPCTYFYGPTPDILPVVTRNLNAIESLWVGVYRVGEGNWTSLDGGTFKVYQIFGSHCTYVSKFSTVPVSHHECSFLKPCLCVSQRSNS
ZTA counter: blocks Epstein-Barr virus ZTA, an EBNA-1 counter-screen; ZTA-DNA binding, fluorescence polarization; inhibition, % at 11 µM; 0.15% of 320,000 active; in the data active = inhibition above about 33%
NS3 helicase cf: HCV NS3 helicase inhibitors, retest, confirmation, biochemical, Cy5 molecular beacon fluorescence, triplicate. 31% of 1,600 active. AID 1943, 2009. inhibition, % at 10.9 µM. NS3 helicase DNA unwinding. shares compounds with HCV NS3 hel inh;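 active = inhibition above the mean of all tested compounds plus 3 SD, cutoff set per campaign, cut at about 36% in these data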
FID counter trip: compounds displacing fluorescent DNA intercalator, artefact control for HCV NS3 helicase inhibitor project, biochemical, FID fluorescence, triplicate; 4% of 1,600 active; AID 1945, 2009; shares compounds with HCV NS3 hel inh; inhibition, % at 7.9 µM; DNA fluorescent intercalator displacement; in the data active = inhibition above about 37%;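 also: higher means more displacement of ethidium bromide from the DNA hairpin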
FID counter DR: compounds displacing fluorescent intercalator from DNA, dose response, counter-screen for HCV NS3 helicase inhibitor project, biochemical, fluorescence; 120 tested, under 10 active; fluorescent intercalator displacement from DNA; shares compounds with HCV NS3 hel inh; AID 2172, 2009; IC50, µM; call rule not given here
Numbers stand for hits; 0 = inactive; - = not tested or not shown; ! = not confirmed by another sample.

SMILES	GPR7 antagonist	HCV NS3 hel inh	EBNA-1 inh	core dimer inh	EBV gp42 block	ZTA counter	NS3 helicase cf	FID counter trip	others
N/C(CC(=O)Nc1cc(C(F)(F)F)ccc1Cl)=N\O	0	0	0	0	0	0	0	0
O=C(NC(=S)NNC(=O)c1ccccc1O)c1ccc([N+](=O)[O-])cc1	0	36.2	0	0	-	0	0	0
Cc1cccc(NC(=O)CSc2nnc(-c3ccco3)c(-c3ccco3)n2)c1C	0	52.0	0	0	0	0	76.6	0
CC1(C)C(=O)Nc2ccccc2N1C(=O)Cn1ncc(Cl)c(Cl)c1=O	0	47.3	0	0	0	0	0	0
O=C1/C(=C/c2ccco2)SC(=S)N1C1CCS(=O)(=O)C1 (centres undefined)	0	38.1	0	0	0	0	0	0
CCN(CCO)c1nc(SC)nc2c1sc1nc(-c3ccco3)c3c(c12)CCC3	0	36	0	80	0	0	81	0
O=C(NC1CCCC1)C(=O)N(c1ccccc1F)C(C(=O)NCC1CCCO1)c1cccs1 (centres undefined)	0	36.5	0	0	0	0	0	0
[O-][n+]1cccc(C(O)c2ccccc2)c1 (centres undefined)	0	0	0	0	-	0	-	-
Cc1onc(-c2ccccc2)c1C(=O)N/N=C/c1ccco1	0	40.0	0	0	0	0	0	0
CCOc1ccc(S(=O)(=O)c2c(C(=O)c3ccccc3)cnc3cc4c(cc23)OCCO4)cc1	0	0	0	0	0	0	-	-
O=C(c1ccccn1)N1CCCC(N2CCN(Cc3ccc4c(c3)OCO4)CC2)C1 (centres undefined)	0	0	0	0	-	0	-	-
O=C(CSc1n[nH]c(=O)[nH]c1=O)Nc1cccc(S(=O)(=O)N2CCOCC2)c1	0	0	0	0	0	0	-	-
CC1=CN2C(=N)/C(=C/c3ccc([N+](=O)[O-])o3)C(=O)N=C2S1	0	50.7	0	0	0	0	53.1	0	FID counter DR=0
O=[N+]([O-])c1cc(NCCO)c(N2CCCCCC2)c2nonc12	0	0	0	0	-	0	-	-
Cc1cccc(NC(=O)CSc2ncnc3c2oc2ccccc23)c1	0	0	0	0	0	0	-	-
Fc1ccc(C2Nc3cccc4cccc(c34)N2)cc1	0	44.6	0	0	-	0	0	0
CC(C)C/C(O)=C/c1nc2cc(Cl)ccc2oc1=O	0	38.5	0	0	0	0	0	0
C#CCN1C(=O)S/C(=C\c2ccc(-c3ccc(Cl)c(C(=O)O)c3)o2)C1=O	0	40.1	0	0	-	0	55.5	0
CCOC(=O)c1ccc(N2C(=O)c3n[nH]c(-c4ccco4)c3C2c2ccc([N+](=O)[O-])cc2)cc1 (centres undefined)	0	38.3	0	0	0	0	0	0
O=C(COc1ccc(-c2ccccc2)cc1)N/N=C/c1cc(O)ccc1Br	0	37.5	0	0	0	0	0	0
O=C1Cc2ccccc2C(=O)N1c1cccc(Cl)c1	0	36.8	0	0	-	0	0	0
O=c1cc(CSc2nnc(NC3CCCCC3)s2)nc2sccn12	0	0	0	0	0	0	-	-
Nc1nc2n(n1)C(c1ccccc1)CC(c1ccc(F)cc1)N2 (centres undefined)	0	0	0	0	0	0	-	-
COC(=O)C1=NN(C(=O)c2ccc(Cl)cc2)C(O)(c2ccccc2)C1 (centres undefined)	0	43.8	0	0	0	0	0	0
CN(C)c1ccc(N=Nc2ccc(C(=O)O)cc2)cc1	0	62.5	0	0	-	0	0	0
SMILES	GPR7 antagonist	HCV NS3 hel inh	EBNA-1 inh	core dimer inh	EBV gp42 block	ZTA counter	NS3 helicase cf	FID counter trip	others
Cc1ccc(C(=O)N/C(=C\c2ccccc2)C(=O)NCc2cccnc2)cc1	0	0	0	0	0	0	-	-
CCc1ccc(CN(C)C(=O)CCc2nc3ccccc3n(-c3ccc(OC)cc3)c2=O)cc1	0	0	0	0	0	0	-	-
Cc1ccc(-n2c(C)cc(C(=O)NS(=O)(=O)c3ccc(C)cc3)c2C)cc1	0	39	0	0	0	0	43	0
Cc1cc(N=Nc2ccccc2C(=O)O)c(C)c(C)c1O	0	49	0	0	0	0	66	0
CCOc1ccc(-c2c(=O)n(O)c3ccccc3[n+]2[O-])cc1	0	0	0	0	-	0	-	-
C=CCSC1=N/C(=C\C=C\c2ccco2)C(=O)S1	0	41.7	0	64.7	0	0	50.4	0	FID counter DR=0
O=C1/C(=C/c2cccs2)CCC/C1=C\c1cccs1	0	71.8	0	0	-	0	0	0
O=S(=O)(O)c1nc2ccccc2n1Cc1cccc2ccccc12	0	43.3	0	0	0	0	61.9	0
O=C(O)C(O)C(O)c1nc2ccccc2[nH]1 (centres undefined)	0	0	0	0	0	0	-	-
COc1ccc(NC(=O)Cc2nnc(SCC(=O)Nc3nccs3)n2C)cc1	0	0	0	0	-	0	-	-
CC1CCCN(C(=O)c2cccc(S(=O)(=O)Nc3cc(C(F)(F)F)ccc3Cl)c2)C1 (centres undefined)	0	44.3	0	0	0	0	57.0	0
COc1ccc(NC(=O)c2ccc(Oc3ncccn3)cc2)cc1	0	0	0	0	0	0	-	-
N#CC1=C(S)N(c2ccccc2)C(c2ccc(-c3cccc(Cl)c3)o2)NC1=O (centres undefined)	0	36	0	0	0	0	60	0
CCC(C)CCN1C(Nc2ccccc2)=NC[C@@H]1CC(C)C (some centres undefined)	0	0	0	0	-	0	-	-
O=C(O)c1cc(-c2ccc(/C=C3\NC(=O)N(c4ccccc4)C3=O)o2)ccc1Cl	0	0	0	0	0	0	-	-
O=C(Nc1cccc(O)c1)c1cnn2cccnc12	0	0	0	0	0	0	-	-
C/C(=N/NC(=O)c1cnccn1)c1cccs1	0	0	0	0	0	0	-	-
COc1cccc(/C=N/NC(=O)c2oc3nc(-c4ccccc4)cc(-c4ccco4)c3c2N)c1	0	39	0	0	0	0	0	0
NNc1nc2c(-c3cccc(C(F)(F)F)c3)nnn2c2ccccc12	0	43.1	-	-	-	-	0	0
